# Screens (PubChem BioAssay)
# LEDGF integ inh – blockers of LEDGF/p75-dependent integrase strand transfer – biochemical, TR-FRET, high throughput, primary screen. HIV-1 integrase (with human LEDGF/p75). TR-FRET IN-LEDGF/p75 DNA integration, Eu/Cy5. inhibition, % at 3.7 µM. 370,000 tested, 0.64% active. AID 743269, 2014;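 active = inhibition above the screen-wide mean plus 3 SD, cut at about 13% in these data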;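 also: signal is the Cy5 over europium emission ratio at 671 and 618 nm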
# UHRF1 MBD2 ctr – UHRF1 methylated DNA binding inhibitors, primary screen, counter-screen for MBD2 inhibitor project, biochemical, TR-FRET, human UHRF1, single concentration | 370,000 tested, 0.75% active | AID 687016, 2013 | E3 ubiquitin-protein ligase UHRF1 (Homo sapiens), Q96T88 | UHRF1 binding to methylated oligo | inhibition, % at 4.4 µM; in the data active = inhibition above about 21%;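 also: UHRF1 SRA domain binding a hemimethylated CpG hairpin DNA probe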
# MBD2 inh – inhibitors of MBD2 binding to methylated DNA, primary screen, biochemical, TR-FRET, DNA-binding domain, human; Methyl-CpG-binding domain protein 2 (Homo sapiens), Q9UBB5; MBD2 binding to methylated oligonucleotide; inhibition, % at 4.4 µM; 370,000 tested, 0.31% active; AID 686964, 2013; in the data active = inhibition above about 13%
# TDP2 absorb – human TDP2 enzyme inhibitors, primary screen, biochemical, epi absorbance, recombinant enzyme. Tyrosyl-DNA phosphodiesterase 2 (Homo sapiens), O95551. T5PNP hydrolysis, p-nitrophenol absorbance 415 nm. inhibition, % at 12.8 µM. 370,000 tested, 0.34% active. AID 720702, 2013;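 active = inhibition above the mean of all tested compounds plus 3 SD, set per campaign, cut at about 25% in these data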
# Target sequence (O95551 whole entry, looked up): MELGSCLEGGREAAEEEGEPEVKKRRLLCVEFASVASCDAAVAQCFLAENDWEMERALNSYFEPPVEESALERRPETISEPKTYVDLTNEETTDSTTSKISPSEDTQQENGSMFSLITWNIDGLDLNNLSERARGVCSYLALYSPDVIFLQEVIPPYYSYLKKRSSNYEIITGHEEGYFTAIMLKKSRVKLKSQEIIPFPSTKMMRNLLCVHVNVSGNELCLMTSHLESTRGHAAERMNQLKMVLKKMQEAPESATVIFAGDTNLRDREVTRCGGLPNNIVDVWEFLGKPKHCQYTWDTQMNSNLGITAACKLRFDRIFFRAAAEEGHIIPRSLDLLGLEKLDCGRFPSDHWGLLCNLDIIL
#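 test system = human TDP2 enzyme | input = TDP2 enzyme at 120 nM final | medium = 50 mM Tris-HCl pH 7.5 with Mg2+, KCl, DTT, BSA | also added = T5PNP substrate, 5 mM | times = 2 h at 37 °C | technique = epi absorbance | benchmarks = high control without enzyme, low control DMSO plus TDP2 | replication = each compound tested once, singlicate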
# A number is an active result; n = inactive. An excerpt weighted towards active compounds, which were near 1.6% of everything screened.
SMILES,LEDGF integ inh,UHRF1 MBD2 ctr,MBD2 inh,TDP2 absorb
O=C(Cn1nnc2c(cnn2-c2ccc(F)cc2)c1=O)c1ccccc1F,n,n,n,n
Cc1ccc2[nH]c(O)c(N=NC(=O)c3ccc(NS(=O)(=O)c4cccs4)cc3)c2c1,n,n,n,n
CCC1CCCCN1CCNC(=O)CCS(=O)(=O)c1ccc(Br)cc1 (stereo not given),n,24.8,n,n
O=C(Nc1cccc(NC(=O)c2ccccc2Cl)c1)c1ccc(F)cc1,n,27,n,n
COc1ccccc1Nc1nc(N)nc(CN2CCC(C)CC2)n1,n,n,n,n
c1ccc(Oc2cc(-c3ccccc3)ncn2)cc1,n,n,n,n
O=c1cc(N2CCc3ccccc3C2)[nH]c(=O)n1Cc1ccc(F)cc1,n,n,n,n
CC(C)CC(Nc1ncnc2scc(-c3ccccc3)c12)C(=O)O (stereo not given),n,n,n,n
COc1cc(/C=N/Nc2cc(C)nc(N)n2)ccc1O,n,n,n,n
CCNc1ccc(Br)cc(C(=O)/C=C/c2ccccc2Cl)c1=O,n,n,n,n
CCC1CCCCN1C(=O)CCS(=O)(=O)c1ccccc1 (stereo not given),n,n,n,n
O=C(CCNc1ccccc1)c1ccc2c(c1)OCO2,n,n,n,n
COC(=O)c1ccc2nc(-c3cccc(Cl)c3)c(Cc3ccccc3C(F)(F)F)n2c1,n,22.1,n,n
FC(F)(F)c1ccccc1Cc1c(C2CCCCC2)nc2c3ccccc3ccn12,n,22,n,n
Nc1nonc1-n1nnc(C(=O)N/N=C/c2cccc(F)c2)c1-c1ccc2c(c1)OCO2,n,n,n,n
Cc1cc(-c2csc(NC(=O)c3ccc(C#N)cc3)n2)c(C)n1Cc1ccco1,68,57,22,n
Cc1nc2cc(C(=O)N3c4ccccc4CC3C)ccc2s1 (stereo not given),n,21.8,n,n
Cc1ccc(C(=O)Nc2ccc(O)c(C(=O)O)c2)o1,n,43.9,n,n
CCCSc1nc2cc(C)c(C)cc2n1CC(C)O (stereo not given),n,22.0,n,n
Oc1cc2c(cc1O)[C@H]1c3ccc(O)c(O)c3OC[C@@]1(O)C2,82.7,n,n,n
Cc1ccc(-c2nc(NCCCO)c3ccccc3n2)cc1,n,n,n,n
CCNc1ccc([N+](=O)[O-])cc1,n,41.3,n,n
O=C(COC(=O)CCc1c[nH]c2ccccc12)NCc1ccc2c(c1)OCO2,n,64.3,n,n
CN1C2=N[C@@H](c3ccc4c(c3)OCO4)CC(=O)N2/C(=C\c2ccccc2)[C@@H]1c1ccccc1,n,n,n,n
COCCCn1cc(CN(C)C2CN(Cc3cn(CCCOC)nn3)S(=O)(=O)C2)nn1 (stereo not given),n,24.4,n,n
SMILES,LEDGF integ inh,UHRF1 MBD2 ctr,MBD2 inh,TDP2 absorb
COc1ccc2sc3cccc(NCCN(C)C)c3c(=O)c2c1,n,n,n,n
CCNC(=S)N/N=C(\C)c1ccco1,n,n,n,n
FC(F)(F)c1ccccc1Cc1c(-c2cccc(Cl)c2)nc2ccc(Br)cn12,n,n,n,n
CCOC(=O)CC[C@H]1CC[C@]2(CCCN(S(=O)(=O)C3CCCCC3)C2)O1,n,42,n,n
O=C1OC(Nc2ncccn2)c2ccccc21 (stereo not given),n,n,n,n
Cc1cccc(N2CC(C(=O)Nc3ccc4c(c3)OCCO4)CC2=O)c1C (stereo not given),n,n,n,n
Cc1ccc(S(=O)(=O)Nc2cc(C(=O)O)ccc2N2CCCCC2)cc1,n,n,n,n
Cc1c(Cl)c([N+](=O)[O-])nn1CCCC(=O)N1CCN(c2ccccc2)CC1,n,31.2,n,n
CN(CCc1cnn(C)c1)C(=O)CCc1nnc(CCCc2ccccc2)o1,n,48,n,n
C/C(=N\NC(=O)C1CCCN(S(=O)(=O)c2ccccc2)C1)c1ccncc1 (stereo not given),n,n,n,n
